# Columns and labels:
# Streptococcus pneumoniae [1] = test: Antibacterial activity against levofloxacin-resistant Streptococcus pneumoniae; format: functional
# Outline: (§1)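 Broth microdilution MIC per CLSI guidelines, incubated at 35°C. Cation-adjusted Mueller-Hinton broth for nonfastidious organisms and staphylococci. Streptococci tested in the same broth with 3% lysed horse blood. Anaerobes tested in supplemented Brucella broth inside an anaerobe chamber (5% CO2, 5% H2, 90% N2), read after 48 h. Strains were mainly recent clinical isolates with confirmed identity.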
# Enterococcus gallinarum = test: Antibacterial activity against Enterococcus gallinarum; format: functional
# Prevotella sp. = test: Antibacterial activity against Prevotella sp.; format: functional
# Outline: (§2)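 Anaerobic broth microdilution MIC following CLSI guidelines, in supplemented Brucella broth. Run in an anaerobe chamber under 5% CO2, 5% H2 and 90% N2 at 35°C, and read after 48 h. Reported as MIC range, MIC50 and MIC90.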
# Klebsiella pneumoniae [2] = test: Antibacterial activity against Klebsiella pneumoniae; format: functional
# Outline: (§3)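 Broth microdilution MIC following CLSI guidelines, in cation-adjusted Mueller-Hinton broth, incubated at 35°C. Recent clinical isolates and reference strains, with identity confirmed by automated and standard microbiological methods. Results reported as MIC range, MIC50 and MIC90.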
# Moraxella catarrhalis [3] = test: Antibacterial activity against beta-lactamase positive Moraxella catarrhalis; format: functional
# Shigella flexneri = test: Antibacterial activity against Shigella flexneri; format: functional; outline: as §3
# Anaerococcus prevotii = test: Antibacterial activity against Peptostreptococcus prevotii; format: functional; outline: as §2
# Streptococcus sanguinis = test: Antibacterial activity against Streptococcus sanguis; format: functional
# Outline: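 Broth microdilution MIC following CLSI guidelines, in cation-adjusted Mueller-Hinton broth with 3% lysed horse blood. Plates incubated at 35°C. Clinical isolates and reference strains, with identity confirmed by standard microbiological methods.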
# Clostridioides difficile = test: Antibacterial activity against Clostridium difficile; format: functional; outline: as §2
# Moraxella catarrhalis [4] = test: Antibacterial activity against beta-lactamase negative Moraxella catarrhalis; format: functional
# Streptococcus pneumoniae [5] = test: Antibacterial activity against penicillin-intermediate resistant Streptococcus pneumoniae; format: functional; outline: as §1
# Neisseria gonorrhoeae = test: Antibacterial activity against Neisseria gonorrhoeae; format: functional
# Outline: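 MIC by broth microdilution in gonococcal broth, incubated at 35°C in 5% CO2. Reported as MIC range, MIC50 and MIC90.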
# Cutibacterium acnes = test: Antibacterial activity against Propionibacterium acnes; format: functional
# Alloiococcus otitis = test: Antibacterial activity against Alloiococcus otitidis; format: functional
# Outline: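 MIC by broth microdilution following CLSI guidelines, in cation-adjusted Mueller-Hinton broth with 3% lysed horse blood. Incubated at 35°C and read after 48 h. Reported as MIC range, MIC50 and MIC90.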
# [6] = test system: Enterococcus casseliflavus; test: Antibacterial activity against Enterococcus casseliflavus; format: functional
# Listeria monocytogenes = test: Antibacterial activity against Listeria monocytogenes; format: functional
# Outline: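 Broth microdilution MIC following CLSI guidelines, in cation-adjusted Mueller-Hinton broth containing 3% lysed horse blood, incubated at 35°C. Clinical isolates with identity confirmed. Reported as MIC range, MIC50 and MIC90.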
# Prevotella bivia = test: Antibacterial activity against Prevotella bivia; format: functional; outline: as §2
# [7] = test system: Stenotrophomonas maltophilia; test: Antibacterial activity against Stenotrophomonas maltophilia; format: functional; outline: as §3
# Serratia marcescens = test: Antibacterial activity against Serratia marcescens; format: functional; outline: as §3
# [8] = test system: Prevotella melaninogenica; test: Antibacterial activity against Prevotella melaninogenica; format: functional; outline: as §2
# Klebsiella aerogenes = test: Antibacterial activity against Enterobacter aerogenes; format: functional; outline: as §3
# Bacteroides fragilis = test: Antibacterial activity against Bacteroides fragilis; format: functional; outline: as §2
# Shigella sonnei = test: Antibacterial activity against Shigella sonnei; format: functional; outline: as §3
# Enterococcus faecalis = test: Antibacterial activity against beta-lactamase positive Enterococcus faecalis; format: functional
# Outline: (§4)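 MIC by CLSI broth microdilution for nonfastidious organisms, in cation-adjusted Mueller-Hinton broth incubated at 35°C.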
# [9] = test system: Parabacteroides distasonis; test: Antimicrobial activity against Bacteroides distasonis; format: functional
# Outline: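 Anaerobic broth microdilution MIC following CLSI guidelines, in supplemented Brucella broth. Incubated at 35°C in a chamber under 5% CO2, 5% H2 and 90% N2. Read after 48 h.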
# Enterococcus faecium [10] = test: Antibacterial activity against Enterococcus faecium; format: functional; outline: as §1
# Proteus vulgaris = test: Antibacterial activity against Proteus vulgaris; format: functional; outline: as §3
# Klebsiella pneumoniae [11] = test: Antibacterial activity against beta-lactamase positive Klebsiella pneumoniae; format: functional; outline: as §4
# Actinomyces sp. = test: Antibacterial activity against Actinomyces sp.; format: functional
# [12] = test system: Fusobacterium necrophorum; test: Antibacterial activity against Fusobacterium necrophorum; format: functional; outline: as §2
# Salmonella enteritidis = test: Antibacterial activity against Salmonella enterica serovar Enteritidis; format: functional, Salmonella enterica subsp. enterica serovar Enteritidis; outline: as §3
# Salmonella typhimurium = test: Antibacterial activity against Salmonella enterica serovar Typhimurium; format: functional, Salmonella enterica subsp. enterica serovar Typhimurium; outline: as §3
# Clostridium perfringens = test: Antibacterial activity against Clostridium perfringens; format: functional; outline: as §1
# Enterococcus faecium [13] = test: Antibacterial activity against VanA-resistant Enterococcus faecium; format: functional; outline: as §1
# [14] = test system: Peptostreptococcus anaerobius; test: Antibacterial activity against Peptostreptococcus anaerobius; format: functional; outline: as §2
structure (smiles),measurement,setting,value
Cc1c(N2CC[C@@H]([C@H](C)N)C2)c(F)cc2c(=O)[nH]c(=O)n(C3CC3)c12,MIC50,Streptococcus pneumoniae [1],0.06 mg/L
same,MIC90,Streptococcus pneumoniae [1],0.06 mg/L
same,MIC50,Enterococcus gallinarum,0.25 mg/L
same,MIC90,Enterococcus gallinarum,0.5 mg/L
same,MIC50,Prevotella sp.,0.5 mg/L
same,MIC90,Prevotella sp.,2 mg/L
same,MIC50,Klebsiella pneumoniae [2],4 mg/L
same,MIC90,Klebsiella pneumoniae [2],16 mg/L
same,MIC50,Moraxella catarrhalis [3],0.5 mg/L
same,MIC90,Moraxella catarrhalis [3],0.5 mg/L
same,MIC50,Shigella flexneri,2 mg/L
same,MIC90,Shigella flexneri,4 mg/L
same,MIC,Anaerococcus prevotii,0.06 mg/L
same,MIC50,Streptococcus sanguinis,0.03 mg/L
same,MIC90,Streptococcus sanguinis,0.06 mg/L
same,MIC50,Clostridioides difficile,2 mg/L
same,MIC90,Clostridioides difficile,8 mg/L
same,MIC50,Moraxella catarrhalis [4],0.5 mg/L
same,MIC90,Moraxella catarrhalis [4],1 mg/L
same,MIC50,Streptococcus pneumoniae [5],0.06 mg/L
same,MIC90,Streptococcus pneumoniae [5],0.125 mg/L
same,MIC50,Neisseria gonorrhoeae,0.5 mg/L
same,MIC90,Neisseria gonorrhoeae,1 mg/L
same,MIC50,Cutibacterium acnes,4 mg/L
same,MIC90,Cutibacterium acnes,8 mg/L
same,MIC50,Alloiococcus otitis,0.008 mg/L
same,MIC90,Alloiococcus otitis,0.008 mg/L
same,MIC50,[6],0.25 mg/L
same,MIC90,[6],0.25 mg/L
same,MIC50,Listeria monocytogenes,0.25 mg/L
same,MIC90,Listeria monocytogenes,0.25 mg/L
same,MIC50,Prevotella bivia,0.5 mg/L
same,MIC90,Prevotella bivia,2 mg/L
same,MIC50,[7],32 mg/L
same,MIC90,[7],64 mg/L
same,MIC50,Serratia marcescens,4 mg/L
same,MIC90,Serratia marcescens,32 mg/L
same,MIC50,[8],0.5 mg/L
same,MIC90,[8],2 mg/L
same,MIC50,Klebsiella aerogenes,8 mg/L
same,MIC90,Klebsiella aerogenes,64 mg/L
same,MIC50,Bacteroides fragilis,8 mg/L
same,MIC90,Bacteroides fragilis,16 mg/L
same,MIC50,Shigella sonnei,2 mg/L
same,MIC90,Shigella sonnei,4 mg/L
same,MIC,Enterococcus faecalis,0.06 mg/L
same,MIC50,[9],16 mg/L
same,MIC90,[9],32 mg/L
same,MIC50,Enterococcus faecium [10],1 mg/L
same,MIC90,Enterococcus faecium [10],4 mg/L
same,MIC,Proteus vulgaris,2 mg/L
same,MIC50,Klebsiella pneumoniae [11],8 mg/L
same,MIC90,Klebsiella pneumoniae [11],64 mg/L
same,MIC,Actinomyces sp.,1 mg/L
same,MIC,[12],0.125 mg/L
same,MIC50,Salmonella enteritidis,2 mg/L
same,MIC90,Salmonella enteritidis,4 mg/L
same,MIC50,Salmonella typhimurium,2 mg/L
same,MIC90,Salmonella typhimurium,4 mg/L
same,MIC50,Clostridium perfringens,2 mg/L
same,MIC90,Clostridium perfringens,8 mg/L
same,MIC50,Enterococcus faecium [13],1 mg/L
same,MIC90,Enterococcus faecium [13],2 mg/L
same,MIC,[14],0.06 mg/L

# From ChEMBL document CHEMBL1147105, “In vitro and in vivo activities of PD 0305970 and PD 0326448, new bacterial gyrase/topoisomerase inhibitors with potent antibacterial activities versus multidrug-resistant gram-positive and fastidious organism groups” (2007)
